# According to ChEMBL document CHEMBL4622968, “Discovery of [1,2,4]triazolo[4,3-a]pyridines as potent Smoothened inhibitors targeting the Hedgehog pathway with improved antitumor activity in vivo” (Bioorg Med Chem, 2020):
# The source made the active and inactive calls. The calls are words filed in the database; no cut-off is given here.
# Legend:
# T47D = assay: Antiproliferation activity against human T47D cells assessed as reduction in cell viability incubated for 72 hr by MTT assay; type: functional, cell-based
# In short: (§1)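 MTT assay. Cells were plated overnight and exposed to a range of concentrations for 72 h. MTT was then added for 4 h and absorbance read at 570 nm. Inhibition% = [(control − compound)/(control − blank)] × 100. IC50 was fitted from the curves. Mean ± S.D. of 3–5 separate experiments. RPMI 1640 + 10% FBS; MCF10A in DMEM/F12 with 5% horse serum, EGF, hydrocortisone, insulin and cholera toxin.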
# [1] = Inhibition of hedgehog pathway in mouse NIH/3T3 cells harboring GRE-Luc assessed as inhibition of SAG-induced Hh signaling pathway by dual luciferase reporter gene assay; type: cell-based; details: NIH3T3
# In short: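 NIH3T3 cells co-transfected with 8×3' Gli-BS-delta51-Luc II firefly reporter and pRL-TK Renilla plasmid; after 24 h treated with compounds plus SAG (pathway activator). Gli luciferase normalized to Renilla (dual-luciferase read-out); IC50 = concentration halving normalized signal; mean ± S.D. of 3–5 separate experiments.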
# MDA-MB-468 [2] = assay: Antiproliferation activity against human MDA-MB-468 cells assessed as reduction in cell viability incubated for 72 hr by MTT assay; type: functional, cell-based; details: MDA-MB-468, 72 h; in short: as §1
# MDA-MB-231 = assay: Antiproliferation activity against human MDA-MB-231 cells assessed as reduction in cell viability incubated for 72 hrs measured after 4 hrs by MTT assay; type: functional, cell-based; in short: as §1
# MCF7 = assay: Antiproliferation activity against human MCF7 cells assessed as reduction in cell viability incubated for 72 hrs by MTT assay; type: functional, cell-based; details: MCF7, 72 h; in short: as §1
# A549 = assay: Antiproliferation activity against human A549 cells assessed as reduction in cell viability incubated for 72 hrs by MTT assay; type: functional, cell-based; details: A549, 72 h; in short: as §1
# U-251 = assay: Antiproliferation activity against human U251 cells assessed as reduction in cell viability incubated for 72 hrs by MTT assay; type: functional, cell-based; details: U-251, 72 h; in short: as §1
# AN3-CA = assay: Antiproliferation activity against human AN3CA cells assessed as reduction in cell viability incubated for 72 hr by MTT assay; type: functional, cell-based; in short: as §1
# HeLa = assay: Antiproliferation activity against human HeLa cells assessed as reduction in cell viability incubated for 72 hrs by MTT assay; type: functional, cell-based; in short: as §1
# Protein smoothened [3] = target: T1, Protein smoothened (Homo sapiens, UniProt Q99835); assay: Binding affinity to recombinant human Smo receptor assessed as association rate constant by SPR analysis
# In short: (§2)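 Surface plasmon resonance with recombinant Smo protein, run in PBS at a flow rate of 2 μL/s and 4 °C. Analytes were injected at 2.5, 5 and 10 μM. The chip was regenerated with 0.5% SDS:glycine-HCl pH 2.0 (1:1). ka, kd, Rmax, KA and KD came from a global fit of the sensorgrams.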
# Protein smoothened [4] = target: T1, Protein smoothened; assay: Binding affinity to recombinant human Smo receptor assessed as dissociation rate constant by SPR analysis; in short: as §2
# Protein smoothened [5] = target: T1, Protein smoothened; assay: Binding affinity to recombinant human Smo receptor assessed as maximum response at equilibrium by SPR analysis; in short: as §2
# Protein smoothened [6] = target: T1, Protein smoothened; assay: Binding affinity to recombinant human Smo receptor assessed as association constant at equilibrium by SPR analysis
# Protein smoothened [7] = target: T1, Protein smoothened; assay: Binding affinity to recombinant human Smo receptor assessed as dissociation constant at equilibrium by SPR analysis
# MCF-10A = assay: Cytotoxicity against human MCF10A cells assessed as cell viability incubated for 72 hrs measured by MTT assay; type: cell-based; in short: as §1
# MDA-MB-468 [8] = assay: Inhibition of hedgehog pathway in human MDA-MB-468 cells assessed as decrease in Smo protein levels in cilia at 28 uM incubated for 24 hrs by immunostaining based confocal microscopic analysis; type: cell-based
# In short: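 MDA-MB-468 cells were treated at 28 μM for 24 h with or without SAG. Cilia were immunostained for acetylated α-tubulin and Smo and imaged by confocal microscopy. Comparisons were made against DMSO and against SAG alone.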
# [9] = Acute toxicity in Kunming mouse assessed as mortality at 741 mg/kg, ig observed for 14 days relative to control; type: organism-based; details: in vivo, po, read-out: Activity
# In short: (§3)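 Kunming mice, groups of 5 female and 5 male per dose, dosed once by gavage at graded doses; mortality recorded over 14 days as dead/treated and percent. LD50 derived by improved Karber's method: LD50 = lg^-1[xm − i(ΣP − 0.5)], xm log of maximal dose, i log ratio of neighbouring doses; 95% confidence intervals given.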
# [10] = Acute toxicity in Kunming mouse assessed as mortality at 1111 mg/kg, ig observed for 14 days relative to control; type: organism-based; details: in vivo, po, read-out: Activity; in short: as §3
# [11] = Acute toxicity in Kunming mouse assessed as mortality at 1778 mg/kg, ig observed for 14 days relative to control; type: organism-based; details: in vivo, po, read-out: Activity; in short: as §3
# [12] = Acute toxicity in Kunming mouse assessed as mortality at 2667 mg/kg, ig observed for 14 days relative to control; type: organism-based; details: in vivo, po, read-out: Activity; in short: as §3
# [13] = Acute toxicity in Kunming mouse assessed as mortality at 4000 mg/kg, ig observed for 14 days relative to control; type: organism-based; details: in vivo, po, read-out: Activity; in short: as §3
# [14] = Acute toxicity in Kunming mouse assessed as lethality through intragastric administration observed for 14 days; details: in vivo, po; in short: as §3
# [15] = Toxicity in BALB/c mouse xenografted with human MDA-MB-468 cells assessed as body weight at 80 to 100 mg/kg, ig measured every day for 21 day; type: organism-based; details: in vivo, po, 504 h
# In short: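 Female BALB/c nude mice, 6–8 weeks, given 1.0×10^7 MDA-MB-468 cells s.c. in right posterior flank; at 100 mm3 tumours, randomized into groups of five. Daily gavage at 80 or 100 mg/kg in saline with 0.1% Tween 80, or vehicle alone; body weight recorded daily, tumour volume every 2 days; sacrificed day 21.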
# [16] = Acute toxicity in Kunming mouse assessed as mortality at 5000 mg/kg, ig observed for 14 days relative to control; type: organism-based; details: in vivo, po, read-out: Activity; in short: as §3
# T1 sequence (Q99835 whole entry): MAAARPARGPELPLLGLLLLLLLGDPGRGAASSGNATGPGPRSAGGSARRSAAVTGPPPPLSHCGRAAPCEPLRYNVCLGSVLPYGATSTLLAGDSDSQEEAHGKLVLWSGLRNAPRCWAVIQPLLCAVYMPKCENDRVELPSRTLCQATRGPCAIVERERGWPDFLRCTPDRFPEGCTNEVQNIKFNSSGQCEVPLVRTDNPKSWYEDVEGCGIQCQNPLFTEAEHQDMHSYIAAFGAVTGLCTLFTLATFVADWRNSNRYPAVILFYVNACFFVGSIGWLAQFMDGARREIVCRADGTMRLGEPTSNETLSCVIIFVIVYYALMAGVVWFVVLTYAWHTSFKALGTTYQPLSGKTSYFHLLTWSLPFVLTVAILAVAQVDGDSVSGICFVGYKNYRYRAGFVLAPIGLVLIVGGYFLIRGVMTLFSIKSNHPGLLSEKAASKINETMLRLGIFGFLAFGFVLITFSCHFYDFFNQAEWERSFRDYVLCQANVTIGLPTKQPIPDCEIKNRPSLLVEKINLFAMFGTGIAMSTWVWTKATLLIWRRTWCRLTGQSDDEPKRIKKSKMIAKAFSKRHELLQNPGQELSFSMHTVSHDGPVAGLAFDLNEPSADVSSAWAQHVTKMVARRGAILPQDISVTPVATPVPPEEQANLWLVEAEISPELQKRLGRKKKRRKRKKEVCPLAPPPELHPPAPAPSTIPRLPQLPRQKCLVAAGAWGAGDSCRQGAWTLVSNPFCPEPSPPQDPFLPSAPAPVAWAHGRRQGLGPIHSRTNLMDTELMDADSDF
Structure (SMILES),IC50 (T47D) [µM],IC50 [1] [µM],IC50 (MDA-MB-468 [2]) [µM],IC50 (MDA-MB-231) [µM],IC50 (MCF7) [µM],IC50 (A549) [µM],IC50 (U-251) [µM],IC50 (AN3-CA) [µM],IC50 (HeLa) [µM],other results
O=C(Nc1ccc(Cl)c(-c2nnc3c(Cl)cccn23)c1)c1ccc(F)cc1Cl,> 100,8.22,> 100,75,> 100,> 100,> 100,> 100,> 100,
O=C(Nc1ccc(Cl)c(-c2nnc3c(Cl)cccn23)c1)c1c(F)cccc1Cl,> 100,> 10,57.6,> 100,> 100,72.3,> 100,> 100,> 100,
Cc1cc(Cl)ccc1C(=O)Nc1ccc(Cl)c(-c2nnc3c(Cl)cccn23)c1,> 100,> 10,34.3,> 100,> 100,> 100,> 100,> 100,> 100,
O=C(Nc1ccc(Cl)c(-c2nnc3c(Cl)cccn23)c1)c1ccc(C(F)(F)F)cc1Cl,> 100,5.2,> 100,> 100,81.6,> 100,> 100,> 100,> 100,
O=C(Nc1ccc(Cl)c(-c2nnc3c(Cl)cccn23)c1)c1ccc(Cl)cc1,> 100,2.73,> 100,> 100,58.4,73.6,> 100,> 100,> 100,
O=C(Nc1ccc(Cl)c(-c2nnc3c(Cl)cccn23)c1)c1ccccc1Cl,83.8,0.727,> 100,59.9,92.2,> 100,> 100,> 100,> 100,
O=C(Nc1ccc(Cl)c(-c2nnc3c(Cl)cccn23)c1)c1ccon1,> 100,> 10,> 100,> 100,> 100,42.7,> 100,> 100,> 100,
O=C(Nc1ccc(Cl)c(-c2nnc3c(Cl)cccn23)c1)c1ccc(C(F)(F)F)cc1F,70.8,0.096,22.3,> 100,62.8,> 100,> 100,41.2,61.9,Ka (Protein smoothened [3]): 111 M⁻¹ s⁻¹; Kdiss (Protein smoothened [4]): 1.51 ×10⁻³ /s; Rmax (Protein smoothened [5]): 49.2 RU; KA (Protein smoothened [6]): 7.35 ×10⁴ /M; Kd (Protein smoothened [7]): 13.6 µM
CS(=O)(=O)c1ccc(C(=O)Nc2ccc(Cl)c(-c3nnc4c(Cl)cccn34)c2)cc1,> 100,1.77,> 100,> 100,94.2,> 100,> 100,> 100,> 100,
O=C(Nc1ccc(Cl)c(-c2nnc3c(Cl)cccn23)c1)c1cccnc1Cl,> 100,> 10,> 100,89.7,> 100,35.8,> 100,> 100,87.5,
CS(=O)(=O)c1ccc(C(=O)Nc2ccc(Cl)c(-c3nnc4c(Cl)cccn34)c2)c(Cl)c1,> 100,4.27,> 100,37.2,> 100,> 100,44.6,> 100,> 100,
Cc1nc(C(=O)Nc2ccc(Cl)c(-c3nnc4c(Cl)cccn34)c2)cs1,> 100,> 10,> 100,> 100,> 100,> 100,74.3,> 100,79.8,
O=C(Nc1ccc(Cl)c(-c2nnc3c(Cl)cccn23)c1)c1cccnc1,> 100,> 10,> 100,> 100,> 100,> 100,> 100,> 100,> 100,
O=C(Nc1ccc(Cl)c(-c2nnc3c(Cl)cccn23)c1)c1ccc(Cl)cc1Cl,> 100,0.285,21.6,> 100,78.2,61.3,> 100,84.8,> 100,
O=C(Nc1ccc(Cl)c(-c2nnc3c(Cl)cccn23)c1)c1ccccc1,> 100,0.77,> 100,58.2,> 100,76.9,73.5,67.6,> 100,
CS(=O)(=O)c1ccc(C(=O)Nc2ccc(Cl)c(-c3ccccn3)c2)c(Cl)c1 [VISMODEGIB],> 100,0.1,79,> 100,> 100,> 100,> 100,93,61.7,IC50 (MCF-10A): 89.5 µM; Ka (Protein smoothened [3]): 179 M⁻¹ s⁻¹; Kdiss (Protein smoothened [4]): 0.0174 ×10⁻³ /s; Rmax (Protein smoothened [5]): 4.63 RU; inhibition (MDA-MB-468 [8]): Active; mortality at 336 h [9]: 10%; mortality at 336 h [10]: 30%; mortality at 336 h [11]: 50%; mortality at 336 h [12]: 60%; mortality at 336 h [13]: 80%; LD50 at 336 h [14]: 2010 mg/kg; Activity [15]: Non-Toxic
O=C(Nc1ccc(Cl)c(-c2nnc3c(Cl)cccn23)c1)c1ccccn1,> 100,1.08,> 100,92,96.4,> 100,79,> 100,75.5,
CS(=O)(=O)c1cccc(C(=O)Nc2ccc(Cl)c(-c3nnc4c(Cl)cccn34)c2)c1,> 100,2.98,> 100,> 100,88.9,> 100,> 100,> 100,86.4,
O=C(Nc1ccc(Cl)c(-c2nnc3c(Cl)cccn23)c1)c1cccc(Cl)c1,30.2,0.102,54.8,66.1,71.9,52.7,43.1,68.4,> 100,Ka (Protein smoothened [3]): 101 M⁻¹ s⁻¹; Kdiss (Protein smoothened [4]): 1.23 ×10⁻³ /s; Rmax (Protein smoothened [5]): 41.2 RU; KA (Protein smoothened [6]): 8.21 ×10⁴ /M; Kd (Protein smoothened [7]): 12.1 µM; mortality at 336 h [16]: 0%; LD50 at 336 h [14]: > 5000 mg/kg
O=C(Nc1ccc(Cl)c(-c2nnc3c(Cl)cccn23)c1)c1ccc(C(F)(F)F)nc1Cl,87.6,0.093,46,> 100,> 100,46.8,> 100,48.3,86.3,Ka (Protein smoothened [3]): 260 M⁻¹ s⁻¹; Kdiss (Protein smoothened [4]): 0.00275 ×10⁻³ /s; Rmax (Protein smoothened [5]): 8.44 RU; KA (Protein smoothened [6]): 9.43 ×10⁷ /M; Kd (Protein smoothened [7]): 0.0106 µM
